Screening data (PubChem BioAssay)
GRIN3A LBD mod – binders of NR3A ligand-binding domain, primary screen, biophysical, differential scanning fluorimetry, uHTS; Glutamate receptor ionotropic, NMDA 3A (GRIN3A) ligand-binding domain; NR3A LBD differential scanning fluorimetry, Tm shift; 0% = protein alone, 100% = glycine-bound protein; Tm shift relative to glycine control, % at 25 µM; hit rate 2.5% among 340,000;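 active = melting temperature shift of at least 10% of the positive control shift, at one fixed dose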
SENP1 inh – human SENP1 catalytic domain inhibitors, primary screen, biochemical, FRET, uHTS; recombinant SENP1 catalytic domain, CyPet-SUMO1-YPet FRET cleavage; inhibition, % at 10 µM; hit rate 0.21% among 360,000; AID 624204, 2012;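 active = inhibition at least 30% at 10 µM, raw YFP signal under a set limit, fluorescence ratio 0.5 to 1.5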;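 note: 0% = enzyme with DMSO and 100% = no enzyme wells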
Target sequence (Q9P0U3 419-644 limits assumed): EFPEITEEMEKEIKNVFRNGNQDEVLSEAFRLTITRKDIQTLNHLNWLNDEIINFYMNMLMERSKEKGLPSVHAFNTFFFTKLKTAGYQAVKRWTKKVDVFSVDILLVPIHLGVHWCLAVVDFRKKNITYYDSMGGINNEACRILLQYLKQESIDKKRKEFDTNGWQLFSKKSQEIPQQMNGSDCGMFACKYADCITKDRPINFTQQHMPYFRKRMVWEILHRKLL
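Assay system: hSENP1 catalytic domain, recombinant. Amount: SENP1 enzyme, 20 pM final. Schedule: 50 min reaction, RT, dark. Technique: FRET, CFP and YFP emission. Control set: no-enzyme wells low, DMSO-plus-enzyme wells high control.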
MPTP inh – mitochondrial permeability transition pore inhibitors, primary screen, biochemical, isolated mouse mitochondria, absorbance | Ca2+ swelling absorbance, 30 min | inhibition, % at 10 µM | hit rate 1.4% among 360,000;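 active = inhibition of 50% or more, scaled per plate between neutral and stimulator controls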;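 note: 0% = DMSO wells given calcium and 100% = 1 mM EGTA wells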
EBI2 antag – EBI2 receptor antagonists, beta-arrestin recruitment, primary screen, cell-based, luminescence, 7a,25-OHC stimulation, uHTS; G-protein coupled receptor 183 (Homo sapiens), P32249; 7a,25-OHC stimulated; inhibition, % at 5 µM; hit rate 0.81% among 360,000; AID 651636, 2012; in the data active = inhibition above about 38%;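 note: enzyme fragment complementation signal reports receptor beta-arrestin coupling in cells; 0% = agonist plus DMSO wells and 100% = wells without agonist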
Target sequence (P32249 whole entry, looked up, the tested form may be a part): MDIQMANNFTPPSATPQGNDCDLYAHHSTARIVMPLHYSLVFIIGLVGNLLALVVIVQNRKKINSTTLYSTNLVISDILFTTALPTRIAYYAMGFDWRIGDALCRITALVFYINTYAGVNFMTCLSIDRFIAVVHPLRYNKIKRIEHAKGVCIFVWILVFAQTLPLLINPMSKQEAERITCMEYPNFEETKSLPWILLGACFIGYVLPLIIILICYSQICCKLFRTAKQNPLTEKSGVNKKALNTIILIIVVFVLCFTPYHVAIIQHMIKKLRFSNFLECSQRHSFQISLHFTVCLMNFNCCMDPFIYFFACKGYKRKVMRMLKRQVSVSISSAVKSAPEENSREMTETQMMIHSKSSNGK
The depositor's hits bear a star; x = no result shown. This is a sample that favours compounds with a hit; in the whole collection about 4.4% have one here.

SMILES	GRIN3A LBD mod	SENP1 inh	MPTP inh	EBI2 antag
O=C(OCc1ccccc1)/C(=C/c1ccccc1Cl)NC(=O)c1ccco1	15*	1	1	11
COC(=O)c1ccc2c(c1)N(C)S(=O)(=O)c1cnc(SCC(=O)C(C)(C)C)nc1-2	11*	1	-1	-8
O=[N+]([O-])c1ccc(/C=C2\CCC(C3=CCCC3)=C2N2CCOCC2)cc1	2	16	1	9
Cc1c(C(=O)O)sc2nc(-c3cccs3)cc(C(F)(F)F)c12	1	0	1	6
C=CCN1C(=O)C(CC(=O)Nc2ccc(OC)cc2)SC1=Nc1ccc(S(N)(=O)=O)cc1 (stereo unspecified)	0	5	-1	-11
CCCCN(C)S(=O)(=O)c1cc2c3c(c1)CCC(=O)N3CCC2	0	0	-1	7
CC(=O)Nc1ccc(S(=O)(=O)Nc2ccc(Cc3ccncc3)cc2)cc1	1	1	0	-3
c1ccc(Nc2nc(-c3ccccc3)ns2)cc1	-9	-1	2	46*
CCCn1c(CN(Cc2ccccc2)Cc2ccccc2)nc2c1c(=O)n(C)c(=O)n2C	14*	1	0	11
COc1ccc(CCNC(=O)c2cc(-c3ccc(C)c(C)c3O)n[nH]2)cc1OC	-3	1	8	5
Cc1[nH]c2ccccc2c1/C=N/NC(=S)NCc1ccccc1	23*	49	2	3
O=C(NCc1ccccc1)Nc1cc(Cl)ccc1Cl	0	3	28	2
O=C(Nc1ccc(Cl)c(S(=O)(=O)Nc2ccccc2Cl)c1)c1cccs1	31*	1	12	-18
O=C(Nc1ccc(NC(=O)c2cc3ccccc3o2)cc1)c1ccco1	26*	-1	0	24
C=CCn1c(SCC(=O)Nc2cc(C)on2)nc2sc(CC)cc2c1=O	-1	0	1	-1
O=C(N/N=C/c1c[nH]c2ccccc12)c1ccncc1	7	0	5	1
O=C(Nc1ccccc1)Nc1sccc1-c1nc2ccccc2s1	22*	-82	26	2
CCOC(=O)Cc1csc(/N=C/c2c(O)n(-c3ccc(C)c(C)c3)c(=O)c3ccccc23)n1	-1	-26	1	6
COc1ccc(-c2cc(C(=O)N3CCN(C(=O)c4ccccc4F)CC3)[nH]n2)cc1	-2	4	0	32
CCOc1ccccc1N1CCN(C(=O)CCNS(=O)(=O)c2ccccc2F)CC1	41*	-1	-1	-7
Cc1ccc(Cl)cc1NC(=O)C1CCCCC1C(=O)O (stereo unspecified)	0	2	-1	-7
O=C1ON=C(c2ccccc2)/C1=C/c1ccc(O)c(O)c1	16*	2	6	-3
Cc1ccc2[nH]c(=O)c(NC(N)=S)nc2c1	11*	1	0	-7
O=C(Cn1c(-c2ccccc2)noc1=O)NCc1ccccc1	13*	2	0	-12
CCN(CC)S(=O)(=O)c1ccc(C(=O)Nc2nnc(NC(=S)Nc3ccccc3)s2)cc1	28*	4	8	9
SMILES	GRIN3A LBD mod	SENP1 inh	MPTP inh	EBI2 antag
COc1cc(Cl)ccc1OCc1cc(C(=O)N2C[C@H]3CC[C@H]2C3)no1	13*	0	3	0
O=C(Nc1nc2ccc(F)cc2s1)C1=COCCO1	-8	-16	0	6
Cc1cc(Cl)ccc1OCC(=O)OCC(=O)NCCNC(=O)COC(=O)COc1ccc(Cl)cc1C	12*	4	0	4
Cc1ccc(NC(=O)CS(=O)CC(=O)Nc2cnc3ccccc3c2)cc1Cl (stereo unspecified)	32*	1	1	6
CCN(c1ccccc1)S(=O)(=O)c1cccc(C(=O)NCC2(N(C)C)CCCCC2)c1	25*	2	-1	-9
Nc1ccc(N=Nc2ccccc2)cc1[N+](=O)[O-]	29*	3	20	5
Oc1c(/C=N/Nc2cccc3cccnc23)ccc2ccccc12	32*	-26	2	31
O=C(NNS(=O)(=O)c1ccccc1Cl)C1COc2ccccc2O1 (stereo unspecified)	-1	2	-1	-8
Cc1cccnc1C(NC(=O)C1CCN(CCCOc2ccccc2)CC1)c1ccc(F)cc1 (stereo unspecified)	x	-1	-1	4
COCCN(C(=S)Nc1ccc(OC)cc1)C1CCN(C(C)=O)CC1	-2	3	2	22
O=C(Nc1ccc(-c2cn3ccsc3n2)cc1)C1CC1	15*	-1	2	7
Nc1ccccc1C(=O)NNC1=C(C(=O)C(F)(F)F)CCC1	3	2	21	-4
O=C(CCNS(=O)(=O)c1ccc(Cl)cc1)N1CCCCCC1	11*	1	-3	-6
CN(C)c1cc(Nc2ccc(O)cc2)c([N+](=O)[O-])c2nonc12	0	-8	0	-2
O=C(C1CCCO1)N1N=C(c2ccc(Br)cc2)CC1c1ccco1 (stereo unspecified)	16*	-3	0	-5
O=C(Nc1cccc(Cl)c1)c1nc[nH]c1C(=O)NCc1ccccc1	17*	2	2	-32
O=C1c2ccccc2NC(c2ccc(-c3ccc(C(F)(F)F)cc3)o2)N1O (stereo unspecified)	23*	-1	-1	1
Cc1cccc(C(=O)N[C@H](C(=O)Nc2cc(S(=O)(=O)N3CCCCC3)ccc2C)C(C)C)c1	0	-1	1	10
COc1ccc([N+](=O)[O-])cc1N(CC(O)CN(CC(C)C)CC(C)C)S(=O)(=O)c1ccccc1 (stereo unspecified)	-30	0	2	14
Cc1cccc(NC(=O)c2cc(-c3cc(C)ccc3O)n[nH]2)c1	30*	3	1	2
O=C(O)CNS(=O)(=O)c1ccc(Br)s1	-2	3	0	-4
O=C(Nc1ccc(-c2nc3cccnc3s2)cc1)c1cccnc1Cl	1	-7	2	16
O=C(OCn1ncc(Br)c(Br)c1=O)c1ccccc1Cl	1	2	0	47*
Brc1ccc(OCc2ccccc2)c(CNCc2ccncc2)c1	11*	-1	4	6
COc1cc(C(=O)OCC(=O)Nc2ccc(OC(F)F)cc2)cc(OC)c1OC	2	2	7	-8
FC(F)(F)c1cc(C(F)(F)F)c2ccc(N3CCN(c4ccc(Cl)cc4)CC3)nc2n1	-6	11	42	25
CCCC(=O)Nc1nc2ccc(NC(=O)c3ccc(Br)o3)cc2s1	18*	1	-1	2
Cc1cc(C(=O)N/N=C/c2c[nH]c3ccccc23)c(C)o1	8	1	0	-7
O=C(CSc1nc2ccccc2o1)Nc1ccc(Cl)cc1	19*	1	42	3
